Results from ChEMBL document CHEMBL3120060, “Synthesis, in vitro anticancer evaluation and in silico studies of novel imidazo[2,1-b]thiazole derivatives bearing pyrazole moieties” (2014).

Experiments:
Type in all cases: functional
SK-OV-3 = assay: Cytotoxicity against human SKOV3 cells assessed as cell growth at 10 uM after 48 hrs by SRB assay; settings: SK-OV-3, 48 h, read-out: Activity
Procedure, shortened: (§1)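 NCI-60 single-dose screen. Cell lines grown in RPMI 1640 with 5% FBS and 2 mM L-glutamine, plated at 5000–40,000 cells/well according to doubling time, then preincubated 24 h at 37 °C in 5% CO2. Compounds dissolved in DMSO, tested at 10^-5 M for 48 h. Adherent cells fixed with cold TCA (10% final) and stained with 0.4% SRB in 1% acetic acid. Growth expressed as percent of untreated control.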

U-251 = assay: Cytotoxicity against human U251 cells assessed as cell growth at 10 uM after 48 hrs by SRB assay; settings: U-251, 48 h, read-out: Activity
Procedure, shortened: (§2)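 NCI-60 single-dose screen at 10^-5 M. Adherent lines are grown in RPMI 1640 with 5% FBS and 2 mM L-glutamine, seeded at 5000–40,000 cells/well by doubling time, and preincubated 24 h at 37 °C in 5% CO2. Drug is added from DMSO stock diluted in medium, then 48 h. Cells are fixed in cold TCA (final 10%) for 60 min and stained with 0.4% SRB in 1% acetic acid. Growth is expressed as % of untreated control using time-zero plates.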

HCT-15 = assay: Cytotoxicity against human HCT15 cells assessed as cell growth at 10 uM after 48 hrs by SRB assay; settings: HCT-15, 48 h, read-out: Activity; procedure, shortened: as §1
[1] = Cytotoxicity against human UO31 cells assessed as cell growth at 10 uM after 48 hrs by SRB assay; settings: UO-31, 48 h, read-out: Activity; procedure, shortened: as §2
TK-10 = assay: Cytotoxicity against human TK10 cells assessed as cell growth at 10 uM after 48 hrs by SRB assay; settings: TK-10, 48 h, read-out: Activity; procedure, shortened: as §2
HCT-116 = assay: Cytotoxicity against human HCT116 cells assessed as cell growth at 10 uM after 48 hrs by SRB assay; settings: HCT-116, 48 h, read-out: Activity; procedure, shortened: as §1
RPMI-8226 = assay: Cytotoxicity against human RPMI8226 cells assessed as cell growth at 10 uM after 48 hrs by SRB assay; settings: RPMI-8226, 48 h, read-out: Activity; procedure, shortened: as §1
HCC 2998 = assay: Cytotoxicity against human HCC2998 cells assessed as cell growth at 10 uM after 48 hrs by SRB assay; settings: HCC 2998, 48 h, read-out: Activity; procedure, shortened: as §1
[2] = Cytotoxicity against human OVCAR4 cells assessed as cell growth at 10 uM after 48 hrs by SRB assay; settings: OVCAR-4, 48 h, read-out: Activity; procedure, shortened: as §1
IGROV-1 = assay: Cytotoxicity against human IGROV1 cells assessed as cell growth at 10 uM after 48 hrs by SRB assay; settings: IGROV-1, 48 h, read-out: Activity; procedure, shortened: as §1
HOP-62 = assay: Cytotoxicity against human HOP62 cells assessed as cell growth at 10 uM after 48 hrs by SRB assay; settings: HOP-62, 48 h, read-out: Activity; procedure, shortened: as §1
MDA-MB-231 = assay: Cytotoxicity against human MDA-MB-231 cells assessed as cell growth at 10 uM after 48 hrs by SRB assay; settings: MDA-MB-231, 48 h, read-out: Activity; procedure, shortened: as §1
MCF7 = assay: Cytotoxicity against human MCF7 cells assessed as cell growth at 10 uM after 48 hrs by SRB assay; settings: MCF7, 48 h, read-out: Activity; procedure, shortened: as §1
786-0 = assay: Cytotoxicity against human 786-0 cells assessed as cell growth at 10 uM after 48 hrs by SRB assay; settings: 786-0, 48 h, read-out: Activity; procedure, shortened: as §1
SF-539 = assay: Cytotoxicity against human SF539 cells assessed as cell growth at 10 uM after 48 hrs by SRB assay; settings: SF-539, 48 h, read-out: Activity; procedure, shortened: as §1
MDA-MB-468 = assay: Cytotoxicity against human MDA-MB-468 cells assessed as cell growth at 10 uM after 48 hrs by SRB assay; settings: MDA-MB-468, 48 h, read-out: Activity; procedure, shortened: as §1
BT-549 = assay: Cytotoxicity against human BT549 cells assessed as cell growth at 10 uM after 48 hrs by SRB assay; settings: BT-549, 48 h, read-out: Activity; procedure, shortened: as §1
CCRF-CEM = assay: Cytotoxicity against human CCRF-CEM cells assessed as cell growth at 10 uM after 48 hrs by SRB assay; settings: read-out: Activity; procedure, shortened: as §1
SNB-75 = assay: Cytotoxicity against human SNB75 cells assessed as cell growth at 10 uM after 48 hrs by SRB assay; settings: SNB-75, 48 h, read-out: Activity; procedure, shortened: as §1
SF-268 = assay: Cytotoxicity against human SF268 cells assessed as cell growth at 10 uM after 48 hrs by SRB assay; settings: SF-268, 48 h, read-out: Activity; procedure, shortened: as §1
SR = assay: Cytotoxicity against human SR cells assessed as cell growth at 10 uM after 48 hrs by SRB assay; settings: read-out: Activity
Procedure, shortened: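 Leukemia line, NCI-60 single-dose screen at 10^-5 M. Cells are grown in RPMI 1640 with 5% FBS and 2 mM L-glutamine, plated by doubling time, and preincubated 24 h at 37 °C with 5% CO2. After 48 h drug exposure, settled cells are fixed with 80% TCA (final 16%) and stained with SRB. Percent growth is calculated against untreated control and time-zero plates.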

MOLT-4 = assay: Cytotoxicity against human MOLT4 cells assessed as cell growth at 10 uM after 48 hrs by SRB assay; settings: MOLT-4, 48 h, read-out: Activity; procedure, shortened: as §1
NCI-H460 = assay: Cytotoxicity against human NCI-H460 cells assessed as cell growth at 10 uM after 48 hrs by SRB assay; settings: NCI-H460, 48 h, read-out: Activity; procedure, shortened: as §1
M14 = assay: Cytotoxicity against human M14 cells assessed as cell growth at 10 uM after 48 hrs by SRB assay; settings: M14, 48 h, read-out: Activity; procedure, shortened: as §1
SW-620 = assay: Cytotoxicity against human SW620 cells assessed as cell growth at 10 uM after 48 hrs by SRB assay; settings: SW-620, 48 h, read-out: Activity; procedure, shortened: as §2
NCI-H23 = assay: Cytotoxicity against human NCI-H23 cells assessed as cell growth at 10 uM after 48 hrs by SRB assay; settings: NCI-H23, 48 h, read-out: Activity; procedure, shortened: as §1
HT-29 = assay: Cytotoxicity against human HT-29 cells assessed as cell growth at 10 uM after 48 hrs by SRB assay; settings: HT-29, 48 h, read-out: Activity; procedure, shortened: as §1
SK-MEL-5 = assay: Cytotoxicity against human SK-MEL-5 cells assessed as cell growth at 10 uM after 48 hrs by SRB assay; settings: SK-MEL-5, 48 h, read-out: Activity; procedure, shortened: as §1

Row | Structure (SMILES) | growth at 10 µM (SK-OV-3) [%] | growth at 10 µM (U-251) [%] | growth at 10 µM (HCT-15) [%] | growth at 10 µM [1] [%] | growth at 10 µM (TK-10) [%] | growth at 10 µM (HCT-116) [%] | growth at 10 µM (RPMI-8226) [%] | growth at 10 µM (HCC 2998) [%] | growth at 10 µM [2] [%] | growth at 10 µM (IGROV-1) [%] | growth at 10 µM (HOP-62) [%] | growth at 10 µM (MDA-MB-231) [%] | growth at 10 µM (MCF7) [%] | growth at 10 µM (786-0) [%] | growth at 10 µM (SF-539) [%] | growth at 10 µM (MDA-MB-468) [%] | growth at 10 µM (BT-549) [%] | growth at 10 µM (CCRF-CEM) [%] | growth at 10 µM (SNB-75) [%] | growth at 10 µM (SF-268) [%] | further results
1 | CC1=NN(c2cn3c(-c4ccc(C)cc4)csc3n2)C(=O)C1 | 95.5 | 94.1 | 103 | 71.6 | 135 | 94.4 | 93.6 | 103 | 99.9 | 101 | 99.2 | 79 | 91.8 | 101 | 102 | 102 | 111 | 94 | 79.1 | 111 | growth at 10 µM (SR): 73.3%; growth at 10 µM (MOLT-4): 78.9%; growth at 10 µM (NCI-H460): 105%; growth at 10 µM (M14): 99.2%; growth at 10 µM (SW-620): 105%; growth at 10 µM (NCI-H23): 95.5%; growth at 10 µM (HT-29): 118%; growth at 10 µM (SK-MEL-5): 90%
2 | Cc1ccc(-c2csc3nc(N4NC(=O)CC4=O)cn23)cc1 | 101 | 98.1 | 100 | 74.7 | 139 | 108 | 98.1 | 102 | 99.1 | 105 | 105 | 104 | 93.9 | 103 | 101 | 106 | 113 | 95.6 | 73.3 | 106 | growth at 10 µM (SR): 84.4%; growth at 10 µM (MOLT-4): 90.3%; growth at 10 µM (NCI-H460): 111%; growth at 10 µM (M14): 105%; growth at 10 µM (SW-620): 103%; growth at 10 µM (NCI-H23): 96.9%; growth at 10 µM (HT-29): 111%; growth at 10 µM (SK-MEL-5): 95.9%
3 | Cc1cc(C)n(-c2cn3c(-c4ccc(Cl)cc4)csc3n2)n1 | 93.4 | 87.8 | 95.5 | 89.6 | 128 | 89.8 | 68.2 | 102 | 81.9 | 108 | 97.1 | 86.4 | 85.1 | 102 | 104 | 88.5 | 113 | 87.8 | 69.2 | 102 | growth at 10 µM (SR): 65.8%; growth at 10 µM (MOLT-4): 81.3%; growth at 10 µM (NCI-H460): 101%; growth at 10 µM (M14): 101%; growth at 10 µM (SW-620): 100%; growth at 10 µM (NCI-H23): 91%; growth at 10 µM (HT-29): 87%; growth at 10 µM (SK-MEL-5): 85.5%
4 | Cc1ccc(-c2csc3nc(-n4nc(C)cc4C)cn23)cc1 | 101 | 95 | 101 | 94.4 | 141 | 97 | 90.3 | 107 | 97.8 | 107 | 104 | 88.8 | 89.7 | 105 | 109 | 112 | 125 | 96 | 85.9 | 112 | growth at 10 µM (SR): 81%; growth at 10 µM (MOLT-4): 98.4%; growth at 10 µM (NCI-H460): 102%; growth at 10 µM (M14): 104%; growth at 10 µM (SW-620): 106%; growth at 10 µM (NCI-H23): 93.3%; growth at 10 µM (HT-29): 104%; growth at 10 µM (SK-MEL-5): 98.9%
5 | O=C1CN2C(c3ccccc3)=CSC2=N1 | 89.5 | 93.9 | 95.9 | 61.3 | 125 | 97.6 | 94.4 | 97.8 | 97.7 | 104 | 93.6 | 96.7 | 88.5 | 104 | 97.5 | 106 | 112 | 96.3 | 61 | 110 | growth at 10 µM (SR): 86%; growth at 10 µM (MOLT-4): 95.4%; growth at 10 µM (NCI-H460): 105%; growth at 10 µM (M14): 99.9%; growth at 10 µM (SW-620): 94.8%; growth at 10 µM (NCI-H23): 94.9%; growth at 10 µM (HT-29): 109%; growth at 10 µM (SK-MEL-5): 99.8%
